Test results from ChEMBL document CHEMBL1141285, “Antimicrobial compounds from the Australian desert plant Eremophila neglecta” (2007).
≈ marks a conversion by molar mass, not a printed value. Calls of active or inactive are those of the source. No cut-off for these calls is given here.

What was measured:
Staphylococcus aureus [1] = assay: Antimicrobial activity against Staphylococcus aureus ATCC 29213 at 621.5 uM by broth microdilution method; format: functional, organism-based
Staphylococcus aureus [2] = assay: Antimicrobial activity against Staphylococcus aureus ATCC 29213 by broth microdilution method; format: functional
How it was run: (§1)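 Broth microdilution in cation-adjusted MH II broth with 2% DMSO in the 2-fold serial dilutions (final 1% v/v), done in duplicate. Bacteria grown on 5% sheep blood agar at 37 °C. Final inoculum 5 × 10^5 CFU/mL. Plates shaken 10 min, then incubated overnight at 37 °C. MIC is the lowest concentration with no growth in both duplicate wells.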

Staphylococcus aureus [3] = assay: Antimicrobial activity against Staphylococcus aureus ATCC 25923 by broth microdilution method; format: functional; how it was run: as §1
Streptococcus pyogenes = assay: Antimicrobial activity against Streptococcus pyogenes ATCC 10389 by broth microdilution method; format: functional
How it was run: as §1, with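 “brain heart infusion” for “cation-adjusted MH II”, “duplicate.” for “duplicate. Bacteria grown on 5% sheep blood agar at 37 °C.”, “°C with 5% CO2.” for “°C.”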

Salmonella typhimurium = assay: Antimicrobial activity against Salmonella Typhimurium ATCC 13311 at 621.5 uM by broth microdilution method; format: functional, organism-based; settings: Salmonella enterica subsp. enterica serovar Typhimurium
Streptococcus pneumoniae = assay: Antimicrobial activity against Streptococcus pneumoniae ATCC 49619 by broth microdilution method; format: functional
How it was run: as §1, with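 “brain heart infusion” for “cation-adjusted MH II”, “duplicate.” for “duplicate. Bacteria grown on 5% sheep blood agar at 37 °C.”, “°C with 5% CO2.” for “°C.”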

Pseudomonas aeruginosa = assay: Antimicrobial activity against Pseudomonas aeruginosa ATCC 27853 at 621.5 uM by broth microdilution method; format: functional, organism-based
Escherichia coli = assay: Antimicrobial activity against Escherichia coli ATCC 25922 at 621.5 uM by broth microdilution method; format: functional, organism-based
Staphylococcus aureus [4] = assay: Antimicrobial activity against Staphylococcus aureus ATCC 29213 by broth microdilution method

Row | Molecule | Activity (Staphylococcus aureus [1]) | MIC (Staphylococcus aureus [2]) [µM] | MBC (Staphylococcus aureus [3]) [µM] | MIC (Staphylococcus aureus [3]) [µM] | MBC (Streptococcus pyogenes) [µM] | MIC (Streptococcus pyogenes) [µM] | Activity (Salmonella typhimurium) | MBC (Staphylococcus aureus [2]) [µM] | MBC (Streptococcus pneumoniae) [µM] | MIC (Streptococcus pneumoniae) [µM] | Activity (Pseudomonas aeruginosa) | Activity (Escherichia coli) | MIC (Staphylococcus aureus [4]) [µM]
1 | CC(=O)OCc1cc(O)c2c(c1)[C@H]([C@@H](C)CCC=C(C)C)C[C@H](OC(C)=O)[C@H]2C | inactive | – | – | – | – | – | – | – | – | – | – | – | –
2 | GENTAMICIN | – | 1 | – | – | – | – | – | – | – | – | – | – | –
3 | CC(C)=CCC[C@H](C)[C@@H]1CC[C@@H](C)c2c(O)cc(CO)cc21 | – | 25.8 (≈ 7.8 µg/mL) | 25.8 (≈ 7.8 µg/mL) | 25.8 (≈ 7.8 µg/mL) | 12.9 (≈ 3.9 µg/mL) | 12.9 (≈ 3.9 µg/mL) | inactive | 25.8 (≈ 7.8 µg/mL) | 12.9 (≈ 3.9 µg/mL) | 12.9 (≈ 3.9 µg/mL) | inactive | inactive | –
4 | CC(C)=CCCC1=COC2=C(C)C(=O)C(=O)c3c(C)ccc1c32 | – | 25.3 (≈ 7.8 µg/mL) | 50.6 (≈ 15.6 µg/mL) | 25.3 (≈ 7.8 µg/mL) | 203 (≈ 62.6 µg/mL) | 102 (≈ 31.3 µg/mL) | inactive | 203 (≈ 62.6 µg/mL) | 12.7 (≈ 3.92 µg/mL) | 6.5 (≈ 2 µg/mL) | inactive | inactive | –
5 | CN[C@H](CC(C)C)C(=O)N[C@H]1C(=O)N[C@@H](CC(N)=O)C(=O)N[C@H]2C(=O)N[C@H]3C(=O)N[C@H](C(=O)N[C@H](C(=O)O)c4cc(O)cc(O)c4-c4cc3ccc4O)[C@H](O)c3ccc(c(Cl)c3)Oc3cc2cc(c3O[C@@H]2O[C@H](CO)[C@@H](O)[C@H](O)[C@H]2O[C@H]2C[C@](C)(N)[C@H](O)[C@H](C)O2)Oc2ccc(cc2Cl)[C@H]1O [VANCOMYCIN] | – | – | – | – | – | – | – | – | – | – | – | – | 0.7 (≈ 1.01 µg/mL)
6 | CC(C)=CCC[C@H](C)[C@@H]1CC[C@@H](C)c2c(O)cc(C(=O)O)cc21 | – | 49.3 (≈ 15.6 µg/mL) | 99 (≈ 31.3 µg/mL) | 49.3 (≈ 15.6 µg/mL) | 99 (≈ 31.3 µg/mL) | 24.7 (≈ 7.82 µg/mL) | inactive | 49.3 (≈ 15.6 µg/mL) | 49.3 (≈ 15.6 µg/mL) | 24.7 (≈ 7.82 µg/mL) | inactive | inactive | –
